Laboratory results published in ChEMBL document CHEMBL1949585, “Design, synthesis and evaluation of telomerase inhibitory, hTERT repressing, and anti-proliferation activities of symmetrical 1,8-disubstituted amidoanthraquinones” (Eur J Med Chem, 2012).

Legend:
[1] = Cytotoxicity against human H1299 cells assessed as cell growth at 10 uM after 48 hrs by MTT assay; format: functional; settings: NCI-H1299, 48 h, read-out: Activity
How it was run: (§1)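 H1299 non-small lung cancer cells were grown in RPMI 1640 with 10% FBS and penicillin/streptomycin at 37 °C in 5% CO2. About 2×10³ cells were seeded per well and held 24 h, then washed with PBS and given fresh medium. Compound, freshly dissolved in DMSO and diluted in complete medium, was added for 48 h. MTT was read at 550 nm after SDS/DMF lysis at 37 °C for 16 h. Values are from three experiments, untreated = 100%, ±SD.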

[2] = Cytotoxicity against human H1299 cells assessed as cell growth at 100 uM after 48 hrs by MTT assay; format: functional; settings: NCI-H1299, 48 h, read-out: Activity; how it was run: as §1
K562 = experiment: Cytotoxicity against human K562 cells assessed as cell growth at 10 uM relative to control; format: functional; settings: read-out: Activity
How it was run: (§2)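 Single-concentration screen in the NCI 60 human tumour cell line panel covering nine cancer types. Values are the mean growth percentage of compound-treated cells, with untreated control cells set as 100%.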

MOLT-4 = experiment: Cytotoxicity against human MOLT4 cells assessed as cell growth at 10 uM relative to control; format: functional; settings: read-out: Activity; how it was run: as §2
RPMI-8226 = experiment: Cytotoxicity against human RPMI8226 cells assessed as cell growth at 10 uM relative to control; format: functional; settings: read-out: Activity; how it was run: as §2
EKVX = experiment: Cytotoxicity against human EKVX cells assessed as cell growth at 10 uM relative to control; format: functional; settings: read-out: Activity; how it was run: as §2
HOP-62 = experiment: Cytotoxicity against human HOP62 cells assessed as cell growth at 10 uM relative to control; format: functional; settings: read-out: Activity; how it was run: as §2
HOP-92 = experiment: Cytotoxicity against human HOP92 cells assessed as cell growth at 10 uM relative to control; format: functional; settings: read-out: Activity; how it was run: as §2
NCI-H226 = experiment: Cytotoxicity against human NCI-H226 cells assessed as cell growth at 10 uM relative to control; format: functional; settings: read-out: Activity; how it was run: as §2
NCI-H23 = experiment: Cytotoxicity against human NCI-H23 cells assessed as cell growth at 10 uM relative to control; format: functional; settings: read-out: Activity; how it was run: as §2
NCI-H322M = experiment: Cytotoxicity against human NCI-H322M cells assessed as cell growth at 10 uM relative to control; format: functional; settings: read-out: Activity; how it was run: as §2
NCI-H460 = experiment: Cytotoxicity against human NCI-H460 cells assessed as cell growth at 10 uM relative to control; format: functional; settings: read-out: Activity; how it was run: as §2
COLO 205 = experiment: Cytotoxicity against human COLO205 cells assessed as cell growth at 10 uM relative to control; format: functional; settings: read-out: Activity; how it was run: as §2
HCC 2998 = experiment: Cytotoxicity against human HCC2998 cells assessed as cell growth at 10 uM relative to control; format: functional; settings: read-out: Activity; how it was run: as §2
HCT-15 = experiment: Cytotoxicity against human HCT15 cells assessed as cell growth at 10 uM relative to control; format: functional; settings: read-out: Activity; how it was run: as §2
HT-29 = experiment: Cytotoxicity against human HT-29 cells assessed as cell growth at 10 uM relative to control; format: functional; settings: read-out: Activity; how it was run: as §2
SW-620 = experiment: Cytotoxicity against human SW620 cells assessed as cell growth at 10 uM relative to control; format: functional; settings: read-out: Activity
How it was run: (§3)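 Run in the NCI 60-cell human tumour panel. Cells were exposed to 10 µM compound, and growth was given as a percentage of untreated control cells set to 100%.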

BT-549 = experiment: Cytotoxicity against human BT549 cells assessed as cell growth at 10 uM relative to control; format: functional; settings: read-out: Activity; how it was run: as §2
MDA-MB-231 = experiment: Cytotoxicity against human MDA-MB-231 cells assessed as cell growth at 10 uM relative to control; format: functional; settings: read-out: Activity; how it was run: as §2
MDA-MB-435 = experiment: Cytotoxicity against human MDA-MB-435 cells assessed as cell growth at 10 uM relative to control; format: functional; settings: read-out: Activity; how it was run: as §2
MDA-MB-468 = experiment: Cytotoxicity against human MDA-MB-468 cells assessed as cell growth at 10 uM relative to control; format: functional; settings: read-out: Activity; how it was run: as §2
NCI/ADR-RES = experiment: Cytotoxicity against human NCI/ADR-RES cells assessed as cell growth at 10 uM relative to control; format: functional; settings: read-out: Activity; how it was run: as §2
T47D = experiment: Cytotoxicity against human T47D cells assessed as cell growth at 10 uM relative to control; format: functional; settings: read-out: Activity; how it was run: as §3
OVCAR-3 = experiment: Cytotoxicity against human OVCAR3 cells assessed as cell growth at 10 uM relative to control; format: functional; settings: read-out: Activity; how it was run: as §2
OVCAR-5 = experiment: Cytotoxicity against human OVCAR5 cells assessed as cell growth at 10 uM relative to control; format: functional; settings: read-out: Activity; how it was run: as §2
SK-OV-3 = experiment: Cytotoxicity against human SKOV3 cells assessed as cell growth at 10 uM relative to control; format: functional; settings: read-out: Activity; how it was run: as §2
[3] = Cytotoxicity against human 786-O cells assessed as cell growth at 10 uM relative to control; format: functional; settings: 786-0, read-out: Activity; how it was run: as §2
A498 = experiment: Cytotoxicity against human A498 cells assessed as cell growth at 10 uM relative to control; format: functional; settings: read-out: Activity; how it was run: as §2
ACHN = experiment: Cytotoxicity against human ACHN cells assessed as cell growth at 10 uM relative to control; format: functional; settings: read-out: Activity; how it was run: as §2
CAKI-1 = experiment: Cytotoxicity against human CAKI-1 cells assessed as cell growth at 10 uM relative to control; format: functional; settings: read-out: Activity; how it was run: as §2
SN12C = experiment: Cytotoxicity against human SN12C cells assessed as cell growth at 10 uM relative to control; format: functional; settings: read-out: Activity; how it was run: as §2
TK-10 = experiment: Cytotoxicity against human TK10 cells assessed as cell growth at 10 uM relative to control; format: functional; settings: read-out: Activity; how it was run: as §3
UO-31 = experiment: Cytotoxicity against human UO31 cells assessed as cell growth at 10 uM relative to control; format: functional; settings: read-out: Activity; how it was run: as §3
LOX IMVI = experiment: Cytotoxicity against human LOXIMVI cells assessed as cell growth at 10 uM relative to control; format: functional; settings: read-out: Activity; how it was run: as §2
Malme-3M = experiment: Cytotoxicity against human MALME-3M cells assessed as cell growth at 10 uM relative to control; format: functional; settings: read-out: Activity; how it was run: as §2
SK-MEL-28 = experiment: Cytotoxicity against human SK-MEL-28 cells assessed as cell growth at 10 uM relative to control; format: functional; settings: read-out: Activity; how it was run: as §2
SK-MEL-5 = experiment: Cytotoxicity against human SK-MEL-5 cells assessed as cell growth at 10 uM relative to control; format: functional; settings: read-out: Activity; how it was run: as §2
UACC-257 = experiment: Cytotoxicity against human UACC257 cells assessed as cell growth at 10 uM relative to control; format: functional; settings: read-out: Activity; how it was run: as §3
PC-3 = experiment: Cytotoxicity against human PC3 cells assessed as cell growth at 10 uM relative to control; format: functional; settings: read-out: Activity; how it was run: as §2
SF-268 = experiment: Cytotoxicity against human SF268 cells assessed as cell growth at 10 uM relative to control; format: functional; settings: read-out: Activity; how it was run: as §2
SF-295 = experiment: Cytotoxicity against human SF295 cells assessed as cell growth at 10 uM relative to control; format: functional; settings: read-out: Activity; how it was run: as §2
SNB-75 = experiment: Cytotoxicity against human SNB75 cells assessed as cell growth at 10 uM relative to control; format: functional; settings: read-out: Activity; how it was run: as §3
U-251 = experiment: Cytotoxicity against human U251 cells assessed as cell growth at 10 uM relative to control; format: functional; settings: read-out: Activity; how it was run: as §3
[4] = Inhibition of human TERT expression in H1299 cells at 1 uM after 24 hrs by secreted alkaline phosphatase reporter gene assay relative to control; values are per cent of control; settings: NCI-H1299
[5] = Inhibition of human TERT expression in H1299 cells at 10 uM after 24 hrs by secreted alkaline phosphatase reporter gene assay relative to control; values are per cent of control; settings: NCI-H1299

CCN(CC)CC(=O)Nc1cccc2c1C(=O)c1c(NC(=O)CN(CC)CC)cccc1C2=O
growth at 10 µM [1]: 78%
growth at 100 µM [2]: 50%
growth at 10 µM (K562): 106%
growth at 10 µM (MOLT-4): 91.2%
growth at 10 µM (RPMI-8226): 68.5%
growth at 10 µM (EKVX): 104%
growth at 10 µM (HOP-62): 88.3%
growth at 10 µM (HOP-92): 93.5%
growth at 10 µM (NCI-H226): 85.5%
growth at 10 µM (NCI-H23): 97.1%
growth at 10 µM (NCI-H322M): 93.8%
growth at 10 µM (NCI-H460): 97.2%
growth at 10 µM (COLO 205): 114%
growth at 10 µM (HCC 2998): 103%
growth at 10 µM (HCT-15): 93.4%
growth at 10 µM (HT-29): 101%
growth at 10 µM (SW-620): 104%
growth at 10 µM (BT-549): 97.4%
growth at 10 µM (MDA-MB-231): 91.2%
growth at 10 µM (MDA-MB-435): 103%
growth at 10 µM (MDA-MB-468): 86.6%
growth at 10 µM (NCI/ADR-RES): 101%
growth at 10 µM (T47D): 84.8%
growth at 10 µM (OVCAR-3): 161%
growth at 10 µM (OVCAR-5): 101%
growth at 10 µM (SK-OV-3): 103%
growth at 10 µM [3]: 86.4%
growth at 10 µM (A498): 93.3%
growth at 10 µM (ACHN): 91.9%
growth at 10 µM (CAKI-1): 88.3%
growth at 10 µM (SN12C): 92.1%
growth at 10 µM (TK-10): 105%
growth at 10 µM (UO-31): 87.3%
growth at 10 µM (LOX IMVI): 89.3%
growth at 10 µM (Malme-3M): 112%
growth at 10 µM (SK-MEL-28): 117%
growth at 10 µM (SK-MEL-5): 101%
growth at 10 µM (UACC-257): 105%
growth at 10 µM (PC-3): 89.1%
growth at 10 µM (SF-268): 138%
growth at 10 µM (SF-295): 88.9%
growth at 10 µM (SNB-75): 81.7%
growth at 10 µM (U-251): 100%
level, % of control [4]: 86%
level, % of control [5]: 84%

COC(=O)CNCC(=O)Nc1cccc2c1C(=O)c1c(NC(=O)CNCC(=O)OC)cccc1C2=O
growth at 10 µM [1]: 86%
growth at 100 µM [2]: 68%
growth at 10 µM (K562): 97.1%
growth at 10 µM (MOLT-4): 83.8%
growth at 10 µM (RPMI-8226): 37.4%
growth at 10 µM (EKVX): 104%
growth at 10 µM (HOP-62): 108%
growth at 10 µM (HOP-92): 75.8%
growth at 10 µM (NCI-H226): 84.6%
growth at 10 µM (NCI-H23): 95.2%
growth at 10 µM (NCI-H322M): 94.5%
growth at 10 µM (NCI-H460): 95.1%
growth at 10 µM (COLO 205): 102%
growth at 10 µM (HCC 2998): 106%
growth at 10 µM (HCT-15): 94.3%
growth at 10 µM (HT-29): 96.3%
growth at 10 µM (SW-620): 109%
growth at 10 µM (BT-549): 99.9%
growth at 10 µM (MDA-MB-231): 90.2%
growth at 10 µM (MDA-MB-435): 102%
growth at 10 µM (MDA-MB-468): 83.8%
growth at 10 µM (NCI/ADR-RES): 92.9%
growth at 10 µM (T47D): 83.8%
growth at 10 µM (OVCAR-3): 89.9%
growth at 10 µM (OVCAR-5): 106%
growth at 10 µM (SK-OV-3): 104%
growth at 10 µM [3]: 103%
growth at 10 µM (A498): 85.2%
growth at 10 µM (ACHN): 90.7%
growth at 10 µM (CAKI-1): 83.8%
growth at 10 µM (SN12C): 90.4%
growth at 10 µM (TK-10): 84.9%
growth at 10 µM (UO-31): 88.9%
growth at 10 µM (LOX IMVI): 88.2%
growth at 10 µM (Malme-3M): 102%
growth at 10 µM (SK-MEL-28): 127%
growth at 10 µM (SK-MEL-5): 94.3%
growth at 10 µM (UACC-257): 92.4%
growth at 10 µM (PC-3): 76.6%
growth at 10 µM (SF-268): 100%
growth at 10 µM (SF-295): 97.2%
growth at 10 µM (SNB-75): 89.9%
growth at 10 µM (U-251): 93.7%
level, % of control [4]: 111%
level, % of control [5]: 93%
